Experimental data taken from ChEMBL document CHEMBL1122910, “Syntheses and evaluation as antifolates of MTX analogues derived from 2, omega-diaminoalkanoic acids” (J Med Chem, 1985).

What was measured:
L1210 [1] = test: Inhibition of L1210 cell growth in mice.; format: functional, cell-based; details: Mus musculus
L1210 [2] = test: Antitumor activity L1210 cell line as cell membrane transport activity; format: functional, cell-based; details: Mus musculus
L1210 [3] = test: Antitumor activity against L1210 cell line as cell membrane transport activity; format: functional, Mus musculus
Dihydrofolate reductase = biological target: T1, Dihydrofolate reductase (Mus musculus, UniProt P00375); test: In vitro inhibitory activity against Dihydrofolate reductase in L1210 cell in mice; format: cell-based
T1 sequence (P00375 whole entry): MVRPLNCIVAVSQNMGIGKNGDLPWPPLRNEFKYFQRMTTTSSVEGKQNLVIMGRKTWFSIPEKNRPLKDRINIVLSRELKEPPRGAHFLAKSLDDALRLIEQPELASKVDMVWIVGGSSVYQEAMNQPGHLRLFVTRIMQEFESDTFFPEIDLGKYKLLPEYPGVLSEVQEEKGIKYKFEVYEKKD

L1210 [4] = test: (§1) In vitro antitumor activity against L1210 cell line.; format: functional, cell-based; details: Mus musculus
Ehrlich [5] = test: In vitro antitumor activity against Erlich cell line.; format: functional, Mus musculus
Epithelial cell line = test: (§2) In vitro antitumor activity against epithelial cell line.; format: functional, Mus musculus
Mus musculus [6] = test: Antitumor activity in mice with L1210 Leukemia and percentage increase in life span was reported for 3 mice x 2 experiments at a dose of 144 mg/kg; format: functional
How it was run: (§3)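 L1210 leukemia-bearing mice dosed on a q2d × 5 schedule. Untreated controls were 5 mice × 12 experiments. Read-outs were MST (days ± SD), % ILS versus control, and body weight at termination (g ± SD).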

Mus musculus [7] = test: Antitumor activity in mice with L1210 Leukemia and weight at termination of the therapy was reported for 3 mice x 2 experiments at a dose of 144 mg/kg.; format: functional
L1210 [8] = test: as §1; format: functional, Mus musculus
CCRF S-180 = test: In vitro antitumor activity against S180 cell line.; format: functional, Mus musculus
Mus musculus [9] = test: Antitumor activity in mice with L1210 Leukemia and […] (MST) in days was reported for 3 mice x 2 experiments at a dose of 144 mg/kg.; format: functional; how it was run: as §3
Mus musculus [10] = test: Antitumor activity in mice with L1210 Leukemia and weight at termination of the therapy was reported for 3 mice x 2 experiments at a dose of 432 mg/Kg.; format: functional
Mus musculus [11] = test: Antitumor activity in mice with L1210 Leukemia and […] (MST) in days was reported for 3 mice x 2 experiments at a dose of 432 mg/Kg.; format: functional; how it was run: as §3
Mus musculus [12] = test: Antitumor activity in mice with L1210 Leukemia and percentage increase in life span was reported for 3 mice x 2 experiments at a dose of 432 mg/Kg; format: functional; how it was run: as §3
[13] = In vitro antitumor activity against S180 cells.; format: functional, Mus musculus, CCRF S-180
Mus musculus [14] = organism: Mus musculus; test: Antitumor activity against L1210 cell […]; format: functional
Epithelial cell = test: as §2; format: functional, Mus musculus
L1210 [15] = test: In vivo antitumor activity as increase in life span in mice with L1210 10E6 tumor cell implanted intraperitoneally; optimal dose is 12 mg/kg.; format: functional; details: Mus musculus, L1210, ip, route intraperitoneal
Mus musculus [16] = test: Antitumor activity in mice with L1210 Leukemia and weight at termination of the therapy was reported for 5 mice x 12 experiments at a dose of 15 mg/kg.; format: functional
Ehrlich [17] = test: In vitro antitumor activity against Erlich cell line,; format: functional, Mus musculus
Mus musculus [18] = test: Antitumor activity in mice with L1210 Leukemia and percentage increase in life span was reported for 5 mice x 12 experiments at a dose of 15 mg/Kg
P388 = test: In vivo antitumor activity as increase in life span in mice with P388 10E6 tumor cell implanted intraperitoneally; format: functional, Mus musculus
L1210 [19] = test: In vivo antitumor activity as increase in life span in mice with L1210 10E6 tumor cell implanted intraperitoneally; optimal dose is 768 mg/kg.; format: functional; details: Mus musculus, L1210, ip, route intraperitoneal

Compound	IC50 (L1210 [1])	Efflux Ki (L1210 [2])	Influx Ki (L1210 [3])	Ki (Dihydrofolate reductase)	other results
CN(Cc1cnc2nc(N)nc(N)c2n1)c1ccc(C(=O)NC(CNC(=O)OC(C)(C)C)C(=O)O)cc1 (stereo not given)	440 nM	–	–	–	–
CN(Cc1cnc2nc(N)nc(N)c2n1)c1ccc(C(=O)NC(CCCN)C(=O)O)cc1 (stereo not given)	507 nM	–	–	–	–
CN(Cc1cnc2nc(N)nc(N)c2n1)c1ccc(C(=O)NC(CCNC(=O)c2ccc(Cl)cc2)C(=O)O)cc1 (stereo not given)	27.3 nM	1.21 min⁻¹	4670 nM	0.00642 nM	–
CN(Cc1cnc2nc(N)nc(N)c2n1)c1ccc(C(=O)NC(CCN)C(=O)O)cc1 (stereo not given)	1360 nM	–	–	–	–
CNC(=O)NCC(NC(=O)c1ccc(N(C)Cc2cnc3nc(N)nc(N)c3n2)cc1)C(=O)O (stereo not given)	34.3 nM	–	–	14.2 nM	Efflux Ki (L1210 [4]): 0.27 min⁻¹; Influx Ki (Ehrlich [5]): 13400 nM; Influx Ki (Epithelial cell line): >500000 nM; ILS at 144 mg/kg (Mus musculus [6]): 12%; Weight (Mus musculus [7]): 20 g; Influx Ki (L1210 [8]): 16700 nM; Influx Ki (CCRF S-180): 19700 nM; MST (Mus musculus [9]): 7 days
CN(Cc1cnc2nc(N)nc(N)c2n1)c1ccc(C(=O)NC(CNC(=O)NC(CCC(=O)O)C(=O)O)C(=O)O)cc1 (stereo not given)	200 nM	0.234 min⁻¹	16400 nM	0.00471 nM	–
CN(Cc1cnc2nc(N)nc(N)c2n1)c1ccc(C(=O)NC(CCNC(N)=O)C(=O)O)cc1 (stereo not given)	21.8 nM	–	–	0.004 nM	Efflux Ki (L1210 [4]): 0.19 min⁻¹; Influx Ki (Ehrlich [5]): 15900 nM; Influx Ki (Epithelial cell line): >500000 nM; Weight (Mus musculus [10]): 21.6 g; Influx Ki (L1210 [8]): 17300 nM; MST (Mus musculus [11]): 9.3 days; ILS at 432 mg/kg (Mus musculus [12]): 33%; Influx Ki [13]: 24600 nM
CN(Cc1cnc2nc(N)nc(N)c2n1)c1ccc(C(=O)NC(CCNC(=O)OC(C)(C)C)C(=O)O)cc1 (stereo not given)	333 nM	–	–	–	–
CN(Cc1cnc2nc(N)nc(N)c2n1)c1ccc(C(=O)NC(CNC(=O)c2ccc(Cl)cc2)C(=O)O)cc1 (stereo not given)	11.9 nM	0.255 min⁻¹	7430 nM	0.00498 nM	–
CN(Cc1cnc2nc(N)nc(N)c2n1)c1ccc(C(=O)N[C@@H](CCC(=O)O)C(=O)O)cc1 [METHOTREXATE]	3.28 nM	0.203 min⁻¹	4570 nM	–	IC50 (Mus musculus [14]): 3.28 nM; Influx Ki (Epithelial cell): 339000 nM; ILS at 12 mg/kg (L1210 [15]): 173%; Weight (Mus musculus [16]): 19.8 g; Effllux (L1210 [8]): 0.23 min⁻¹; Influx Ki (L1210 [8]): 3700 nM; Influx Ki (CCRF S-180): 11400 nM; Influx Ki (Ehrlich [17]): 10100 nM; ILS at 15 mg/kg (Mus musculus [18]): 152%
CCOC(=O)C(CNC(=O)N(CCCl)N=O)NC(=O)c1ccc(N(C)Cc2cnc3nc(N)nc(N)c3n2)cc1 (stereo not given)	2900 nM	0.202 min⁻¹	46900 nM	3.24 nM	ILS (P388): 113%
CN(Cc1cnc2nc(N)nc(N)c2n1)c1ccc(C(=O)NC(CCCNC(=O)OC(C)(C)C)C(=O)O)cc1 (stereo not given)	97 nM	–	–	–	–
CN(Cc1cnc2nc(N)nc(N)c2n1)c1ccc(C(=O)NC(CNC(N)=O)C(=O)O)cc1 (stereo not given)	9.4 nM	–	–	35 nM	Efflux Ki (L1210 [4]): 0.25 min⁻¹; Influx Ki (Ehrlich [5]): 12500 nM; Influx Ki (Epithelial cell line): >500000 nM; Weight (Mus musculus [10]): 16 g; Influx Ki (L1210 [8]): 11600 nM; Influx Ki (CCRF S-180): 11600 nM; MST (Mus musculus [11]): 16.3 days; ILS at 432 mg/kg (Mus musculus [12]): 129%
CN(Cc1cnc2nc(N)nc(N)c2n1)c1ccc(C(=O)NC(CCCNC(=O)c2ccc(Cl)cc2)C(=O)O)cc1 (stereo not given)	1.71 nM	0.437 min⁻¹	4320 nM	0.00531 nM	ILS at 768 mg/kg (L1210 [19]): 104%
CN(Cc1cnc2nc(N)nc(N)c2n1)c1ccc(C(=O)NC(CN)C(=O)O)cc1 (stereo not given)	1030 nM	–	–	–	–
CCOC(=O)C(CNC(=O)N(C)N=O)NC(=O)c1ccc(N(C)Cc2cnc3nc(N)nc(N)c3n2)cc1 (stereo not given)	3650 nM	0.298 min⁻¹	42400 nM	6.35 nM	ILS (P388): 58%
